# pEC50: −log10 of the molar value. The source made the active and inactive calls. The calls are words filed in the database; no cut-off is given here.
# How the values were obtained:
# P2Y purinoceptor 6 [1] = target: T1, P2Y purinoceptor 6 (Homo sapiens, UniProt Q15077); test: Binding affinity to human recombinant P2Y6 receptor expressed in human 1321N1 cells at 400 nM after 60 mins by flow cytometry; type: cell-based
# P2Y purinoceptor 4 [2] = target: T2, P2Y purinoceptor 4 (Homo sapiens, UniProt P51582); test: Agonist activity at human recombinant P2Y4 receptor expressed in human 1321N1 cells using [3H]inositol as substrate assessed as [3H]inositol phosphate formation after 30 mins by liquid scintillation counting analysis; type: functional, cell-based
# Summary of the method: (§1)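 PLC activation measured in 1321N1 human astrocytoma cells stably expressing recombinant hP2Y2, hP2Y4 or hP2Y6 receptor; potency given as EC50 or % activation.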
# P2Y purinoceptor 2 [3] = target: T3, P2Y purinoceptor 2 (Homo sapiens, UniProt P41231); test: Agonist activity at human recombinant P2Y2 receptor expressed in human 1321N1 cells using [3H]inositol as substrate assessed as [3H]inositol phosphate formation after 30 mins by liquid scintillation counting analysis; type: functional, cell-based; summary of the method: as §1
# P2Y purinoceptor 6 [4] = target: T1, P2Y purinoceptor 6; test: Agonist activity at human recombinant P2Y6 receptor expressed in human 1321N1 cells using [3H]inositol as substrate assessed as [3H]inositol phosphate formation after 30 mins by liquid scintillation counting analysis; type: functional, cell-based; summary of the method: as §1
# P2Y purinoceptor 4 [5] = target: T2, P2Y purinoceptor 4; test: Agonist activity at human recombinant P2Y4 receptor expressed in human 1321N1 cells using [3H]inositol as substrate assessed as [3H]inositol phosphate formation at 10 uM after 30 mins by liquid scintillation counting analysis; type: functional, cell-based; summary of the method: as §1
# P2Y purinoceptor 6 [6] = target: T1, P2Y purinoceptor 6; test: Binding affinity to human recombinant P2Y6 receptor expressed in human 1321N1 cells at 100 nM to 1 uM by flow cytometry in presence of UDP; type: cell-based
# Summary of the method: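 1321N1 cells with or without P2Y6R labeled with 100 nM to 1 μM Cy5 conjugate; blockade tested with 100 μM UDP; read by flow cytometry.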
# P2Y purinoceptor 2 [7] = target: T3, P2Y purinoceptor 2; test: Agonist activity at human recombinant P2Y2 receptor expressed in human 1321N1 cells using [3H]inositol as substrate assessed as [3H]inositol phosphate formation at 10 uM after 30 mins by liquid scintillation counting analysis; type: functional, cell-based; summary of the method: as §1
# Homo sapiens [8] = species on record: Homo sapiens; test: Selectivity ratio of EC50 for human recombinant P2Y2 receptor to EC50 for human recombinant P2Y6 receptor
# Homo sapiens [9] = species on record: Homo sapiens; test: Selectivity ratio of EC50 for human recombinant P2Y4 receptor to EC50 for human recombinant P2Y6 receptor
# P2Y purinoceptor 6 [10] = target: T1, P2Y purinoceptor 6; test: Binding affinity to human recombinant P2Y6 receptor expressed in human 1321N1 cells after 2 mins by flow cytometry in presence of MRS2957; type: cell-based
# Summary of the method: (§2)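 1321N1-P2Y6R cells preincubated 30 min with known ligand (UDP 10 μM, MRS2957 0.5 μM, MRS2578 1 μM), then briefly exposed (2 min) to fluorescent agonist; labeling quantified by flow cytometry.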
# P2Y purinoceptor 6 [11] = target: T1, P2Y purinoceptor 6; test: Agonist activity at human recombinant P2Y6 receptor expressed in human 1321N1 cells assessed as compound internalization at 1 uM after 60 mins by confocal microscopy in presence of sucrose; type: cell-based
# Summary of the method: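 P2Y6R-expressing 1321N1 cells incubated with 1 μM fluorescent agonist for 60 min at 37 °C in medium containing 0.4 M sucrose; labeling imaged by confocal microscopy.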
# P2Y purinoceptor 6 [12] = target: T1, P2Y purinoceptor 6; test: Binding affinity to human recombinant P2Y6 receptor expressed in human 1321N1 cells at 500 nM after 3 hrs by flow cytometry in presence of UDP relative to control; type: cell-based
# Summary of the method: (§3)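 Saturation labeling by flow cytometry, 10 nM to 1.5 μM fluorescent ligand, 3 h at 37 °C on 1321N1-P2Y6R cells; nonspecific binding with 100 μM UDP; autofluorescence from ligand-free cells; values as MESF.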
# P2Y purinoceptor 6 [13] = target: T1, P2Y purinoceptor 6; test: Agonist activity at human recombinant P2Y6 receptor expressed in human 1321N1 cells assessed as compound internalization at 2 uM after 60 mins by confocal microscopy; type: cell-based
# Summary of the method: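 Confocal microscopy of P2Y6R-expressing 1321N1 cells after 60 min at 37 °C with 2 μM fluorescent agonist; cells without ligand served as control.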
# [14] = target: T4, P2Y purinoceptor 14 (Homo sapiens) (UniProt Q15391); test: Agonist activity at human P2Y14 receptor expressed in rat C6 cells assessed as inhibition of forskolin-stimulated adenylate cyclase up to 10 uM; type: functional, cell-based
# T4 sequence (whole entry): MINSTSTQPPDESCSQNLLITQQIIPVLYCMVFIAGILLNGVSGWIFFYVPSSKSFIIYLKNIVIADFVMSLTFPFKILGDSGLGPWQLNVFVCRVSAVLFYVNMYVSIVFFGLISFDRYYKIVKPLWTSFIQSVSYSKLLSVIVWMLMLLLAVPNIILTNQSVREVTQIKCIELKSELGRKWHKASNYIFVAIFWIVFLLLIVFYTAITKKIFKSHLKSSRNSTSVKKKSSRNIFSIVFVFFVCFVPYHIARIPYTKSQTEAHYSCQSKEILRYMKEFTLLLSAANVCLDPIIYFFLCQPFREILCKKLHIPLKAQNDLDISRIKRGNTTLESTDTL
# [15] = target: P2Y purinoceptor 1 (Homo sapiens) (UniProt P47900); test: Binding affinity to P2Y1 receptor (unknown origin) expressed in human 1321N1 cells at 400 nM after 60 mins by flow cytometry; type: cell-based
# P2Y purinoceptor 6 [16] = target: T1, P2Y purinoceptor 6; test: Binding affinity to human recombinant P2Y6 receptor expressed in human 1321N1 cells after 2 mins by flow cytometry in presence of UDP; type: cell-based; summary of the method: as §2
# P2Y purinoceptor 6 [17] = target: T1, P2Y purinoceptor 6; test: Binding affinity to human recombinant P2Y6 receptor expressed in human 1321N1 cells after 2 mins by flow cytometry in presence of MRS2578; type: cell-based; summary of the method: as §2
# P2Y purinoceptor 6 [18] = target: T1, P2Y purinoceptor 6; test: Binding affinity to human recombinant P2Y6 receptor expressed in human 1321N1 cells assessed as surface bound fraction at 400 nM after 60 mins by flow cytometry in sucrose containing media; type: cell-based
# Summary of the method: (§4)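 1321N1-P2Y6R cells incubated with 400 nM fluorescent ligand at 37 °C for 60 min; nonspecific binding with 100 μM UDP; surface fraction in 0.4 M sucrose medium; internalized fraction as acid-insensitive fluorescence after 3 × 5 min acid wash (pH 3.5); fluorescence converted to MESF, nonspecific subtracted.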
# P2Y purinoceptor 6 [19] = target: T1, P2Y purinoceptor 6; test: Binding affinity to human recombinant P2Y6 receptor expressed in human 1321N1 cells at 10 nM to 1.5 uM after 3 hrs by flow cytometry relative to control; type: cell-based; summary of the method: as §3
# P2Y purinoceptor 6 [20] = target: T1, P2Y purinoceptor 6; test: Binding affinity to human recombinant P2Y6 receptor expressed in human 1321N1 cells at 10 nM to 10 uM after 60 mins by flow cytometry relative to control; type: cell-based
# Summary of the method: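 Flow cytometry of 1321N1-P2Y6R and control 1321N1 cells after 60 min with 10 nM to 10 μM fluorescent ligand.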
# P2Y purinoceptor 6 [21] = target: T1, P2Y purinoceptor 6; test: Binding affinity to human recombinant P2Y6 receptor expressed in human 1321N1 cells at 400 nM after 3 hrs by flow cytometry; type: cell-based
# Summary of the method: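 FCM histogram of 1321N1-P2Y6R cells after 3 h incubation with 400 nM fluorescent ligand; total, nonspecific and autofluorescence measured; three independent experiments.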
# P2Y purinoceptor 6 [22] = target: T1, P2Y purinoceptor 6; test: Binding affinity to human recombinant P2Y6 receptor expressed in human 1321N1 cells assessed as association rate constant at 400 nM by flow cytometry; type: cell-based
# Summary of the method: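 Flow cytometric kinetics of 400 nM fluorescent ligand binding to 1321N1-P2Y6R cells at 37 °C; nonspecific binding defined with 100 μM UDP; association rate constant k1 derived from time course.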
# P2Y purinoceptor 6 [23] = target: T1, P2Y purinoceptor 6; test: Binding affinity to human recombinant P2Y6 receptor expressed in human 1321N1 cells at 500 nM after 60 mins by fluorescence microscopy in presence of MRS2578; type: cell-based
# Summary of the method: (§5)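 P2Y6R-expressing 1321N1 cells preincubated 30 min at 37 °C with 500 nM MRS2957 or MRS2578, then exposed to 500 nM fluorescent agonist for 60 min at 37 °C; imaged by fluorescence microscopy (excitation 495 nm, emission 519 nm).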
# P2Y purinoceptor 6 [24] = target: T1, P2Y purinoceptor 6; test: Binding affinity to human recombinant P2Y6 receptor expressed in human 1321N1 cells assessed as compound internalization measured as the acid-insensitive fraction following acid wash at 400 nM after 60 mins by flow cytometry; type: cell-based; summary of the method: as §4
# P2Y purinoceptor 6 [25] = target: T1, P2Y purinoceptor 6; test: Binding affinity to human recombinant P2Y6 receptor expressed in human 1321N1 cells at 500 nM after 60 mins by fluorescence microscopy in presence of MRS2957; type: cell-based; summary of the method: as §5
# P2Y purinoceptor 6 [26] = target: T1, P2Y purinoceptor 6; test: Binding affinity to human recombinant P2Y6 receptor expressed in human 1321N1 cells at 400 nM after 60 mins by flow cytometry at 400 nM after 60 mins by flow cytometry; type: cell-based; summary of the method: as §4
# T1 sequence (Q15077 whole entry): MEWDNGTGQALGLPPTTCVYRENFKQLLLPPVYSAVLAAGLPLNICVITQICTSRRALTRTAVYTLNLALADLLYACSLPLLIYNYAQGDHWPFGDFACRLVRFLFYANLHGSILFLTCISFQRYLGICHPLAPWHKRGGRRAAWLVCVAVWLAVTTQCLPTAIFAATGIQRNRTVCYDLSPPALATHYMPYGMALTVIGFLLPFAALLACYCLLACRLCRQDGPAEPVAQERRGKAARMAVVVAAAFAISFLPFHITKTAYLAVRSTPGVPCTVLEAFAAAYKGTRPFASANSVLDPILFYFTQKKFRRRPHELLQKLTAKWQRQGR
# T2 sequence (P51582 whole entry): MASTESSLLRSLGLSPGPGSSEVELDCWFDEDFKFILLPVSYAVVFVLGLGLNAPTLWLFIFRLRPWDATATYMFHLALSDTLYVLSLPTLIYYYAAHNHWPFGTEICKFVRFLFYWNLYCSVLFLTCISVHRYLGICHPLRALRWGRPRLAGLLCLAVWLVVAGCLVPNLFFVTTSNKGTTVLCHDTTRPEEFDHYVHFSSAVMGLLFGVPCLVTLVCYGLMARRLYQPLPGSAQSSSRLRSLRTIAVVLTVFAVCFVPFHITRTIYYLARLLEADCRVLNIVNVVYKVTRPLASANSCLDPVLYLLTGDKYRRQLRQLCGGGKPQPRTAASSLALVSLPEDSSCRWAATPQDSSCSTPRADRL
# T3 sequence (P41231 whole entry): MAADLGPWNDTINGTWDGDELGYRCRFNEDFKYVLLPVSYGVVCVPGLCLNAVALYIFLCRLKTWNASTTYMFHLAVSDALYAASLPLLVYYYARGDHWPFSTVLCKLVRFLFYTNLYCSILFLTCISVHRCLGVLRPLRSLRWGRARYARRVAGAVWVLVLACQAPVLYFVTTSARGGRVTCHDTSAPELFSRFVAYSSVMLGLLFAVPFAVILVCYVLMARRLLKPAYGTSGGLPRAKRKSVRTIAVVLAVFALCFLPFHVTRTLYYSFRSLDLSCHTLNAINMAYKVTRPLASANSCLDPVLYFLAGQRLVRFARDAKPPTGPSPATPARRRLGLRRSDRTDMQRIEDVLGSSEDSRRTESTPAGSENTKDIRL
# P2Y purinoceptor 1 (Homo sapiens), sequence (P47900 whole entry): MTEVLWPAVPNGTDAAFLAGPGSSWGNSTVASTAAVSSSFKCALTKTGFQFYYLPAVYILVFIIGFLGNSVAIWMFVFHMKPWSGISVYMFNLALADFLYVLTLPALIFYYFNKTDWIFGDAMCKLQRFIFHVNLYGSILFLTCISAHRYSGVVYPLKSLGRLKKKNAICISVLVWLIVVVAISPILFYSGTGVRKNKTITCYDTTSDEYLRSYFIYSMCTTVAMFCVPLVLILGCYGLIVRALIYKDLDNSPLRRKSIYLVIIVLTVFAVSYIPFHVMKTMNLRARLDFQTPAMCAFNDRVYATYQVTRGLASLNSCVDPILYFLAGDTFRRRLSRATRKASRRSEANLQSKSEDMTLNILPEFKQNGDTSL
Compound,pEC50 (P2Y purinoceptor 4 [2]),pEC50 (P2Y purinoceptor 2 [3]),pEC50 (P2Y purinoceptor 6 [4]),Activity (P2Y purinoceptor 4 [5]),also measured
N=c1ccc2c(-c3ccc(C(=O)NCCCCCCn4cc(CCC#Cc5cccc(CO/N=c6/ccn([C@@H]7O[C@H](COP(=O)(O)O)[C@@H](O)[C@H]7O)c(=O)[nH]6)c5)nn4)cc3C(=O)O)c3ccc(N)c(S(=O)(=O)O)c3oc-2c1S(=O)(=O)O,,,,,Activity (P2Y purinoceptor 6 [1]): inactive
O=c1[nH]/c(=N\OCc2ccc([N+](=O)[O-])cc2)ccn1[C@@H]1O[C@H](COP(=O)(O)OP(=O)(O)O)[C@@H](O)[C@H]1O,5.66,5.48,7.39,,
CO/N=c1/ccn([C@@H]2O[C@H](COP(=O)(O)OP(=O)(O)OP(=O)(O)Oc3ccc4ccccc4c3)[C@@H](O)[C@H]2O)c(=O)[nH]1,,5.54,6.14,< 50%,
C#CCCC#Cc1cccc(CO/N=c2/ccn([C@@H]3O[C@H](COP(=O)(O)OP(=O)(O)O)[C@@H](O)[C@H]3O)c(=O)[nH]2)c1,6.02,5.41,7.00,,
CN1/C(=C/C=C/C=C/C2=[N+](CCCCCCC(=O)NCCCCCCn3cc(CCC#Cc4cccc(CO/N=c5/ccn([C@@H]6O[C@H](COP(=O)(O)OP(=O)(O)O)[C@@H](O)[C@H]6O)c(=O)[nH]5)c4)nn3)c3ccccc3C2(C)C)C(C)(C)c2ccccc21,,,,,Activity (P2Y purinoceptor 6 [6]): inactive
C#CCCOP(=O)(O)OP(=O)(O)OP(=O)(O)OC[C@H]1O[C@@H](n2cc/c(=N/OCc3ccccc3)[nH]c2=O)[C@H](O)[C@@H]1O,,,5.76,< 50%,Activity (P2Y purinoceptor 2 [7]): < 50%
O=c1[nH]/c(=N\OCc2cccc(I)c2)ccn1[C@@H]1O[C@H](COP(=O)(O)OP(=O)(O)O)[C@@H](O)[C@H]1O,6.45,5.60,7.72,,
CC(=O)NCCn1cc(CCOP(=O)(O)OP(=O)(O)OP(=O)(O)OC[C@H]2O[C@@H](n3cc/c(=N/OCc4ccccc4)[nH]c3=O)[C@H](O)[C@@H]2O)nn1,5.48,5.42,6.06,,
O=c1[nH]/c(=N\OCc2ccccc2)ccn1[C@@H]1O[C@H](COP(=O)(O)OP(=O)(O)O)[C@@H](O)[C@H]1O,,,,,pEC50 (P2Y purinoceptor 6 [4]; 1321-n1): 7.59
O=c1ccn([C@@H]2O[C@H](COP(=O)(O)OP(=O)(O)OP(=O)(O)OC[C@H]3O[C@@H](n4cc/c(=N/OCc5ccccc5)[nH]c4=O)[C@H](O)[C@@H]3O)[C@@H](O)[C@H]2O)c(=O)[nH]1,6.20,5.77,6.90,,
O=c1[nH]/c(=N\OCc2cccc(Br)c2)ccn1[C@@H]1O[C@H](COP(=O)(O)OP(=O)(O)O)[C@@H](O)[C@H]1O,< 5.00,5.21,7.41,,Ratio EC50 (Homo sapiens [8]): 160; Ratio EC50 (Homo sapiens [9]): > 260
N=c1ccc2c(-c3ccc(C(=O)NCCCCCCn4cc(CCC#Cc5cccc(CO/N=c6/ccn([C@@H]7O[C@H](COP(=O)(O)OP(=O)(O)O)[C@@H](O)[C@H]7O)c(=O)[nH]6)c5)nn4)cc3C(=O)O)c3ccc(N)c(S(=O)(=O)O)c3oc-2c1S(=O)(=O)O,,5.60,8.05,< 50%,Activity (P2Y purinoceptor 6 [10]): inactive; Activity (P2Y purinoceptor 6 [11]): inactive; Ratio (P2Y purinoceptor 6 [12]): 4; Activity (P2Y purinoceptor 6 [13]): Active; inhibition [14]: inactive; Activity [15]: inactive; Activity (P2Y purinoceptor 6 [16]): inactive; Activity (P2Y purinoceptor 6 [17]): inactive; Ratio EC50 (Homo sapiens [8]): 280; Activity (P2Y purinoceptor 6 [18]): 17%; Activity (P2Y purinoceptor 6 [19]): Active; Activity (P2Y purinoceptor 6 [20]): Active; Activity (P2Y purinoceptor 6 [21]): Active; K (P2Y purinoceptor 6 [22]): 0.019 min⁻¹; Activity (P2Y purinoceptor 6 [23]): inactive; Ratio EC50 (Homo sapiens [9]): > 1100; Activity (P2Y purinoceptor 6 [24]): 77%; Activity (P2Y purinoceptor 6 [25]): inactive; Activity (P2Y purinoceptor 6 [26]): 23%
O=c1[nH]/c(=N\OCc2ccc(Br)cc2)ccn1[C@@H]1O[C@H](COP(=O)(O)OP(=O)(O)O)[C@@H](O)[C@H]1O,5.13,5.28,7.49,,
C#CCCCOP(=O)(O)OP(=O)(O)OP(=O)(O)OC[C@H]1O[C@@H](n2cc/c(=N/OCc3ccccc3)[nH]c2=O)[C@H](O)[C@@H]1O,,,< 5.00,< 50%,
O=c1[nH]/c(=N\OCc2ccc(I)cc2)ccn1[C@@H]1O[C@H](COP(=O)(O)OP(=O)(O)O)[C@@H](O)[C@H]1O,,,6.83,< 50%,

# From ChEMBL document CHEMBL3217604, “4-Alkyloxyimino-cytosine nucleotides: tethering approaches to molecular probes for the P2Y6 receptor” (Medchemcomm, 2013)
